From PubChem BioAssay come the findings set out here.

Unmarked numbers belong to inactive results. Results filed as inconclusive are left out. Activity calls are given as the source filed them.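 How the source made its calls, unless noted: active means inhibition over a set limit, the all-compound mean plus 3 SD, in both replicate runs; inconclusive means over that limit in just one replicate run; inactive means at or under that limit in both runs.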

Experiment [1] in a line: OD615 S. cerevisiae growth inhibition, permissive medium, pilot counter-assay, permissive growth control for S. cerevisiae lifespan shortening project (AID 705;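 active means growth inhibition above 25% in both replicates, a cutoff set 3 SD above the mean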). The settings on record: OD615, 24 h, at 10 µM, active compounds read high. Put shortly:
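Test system: Saccharomyces cerevisiae strain carrying genetically modified DeaD replicative-lifespan system; buffer or medium: SC raffinose/galactose permissive medium; dosing: one dose 10 µM, DMSO 0.25% final; times: 24 h exposure, 30 °C; measured by: OD at 615 nm; read-out basis: growth inhibition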

Experiment [2] is described as follows: Restrictive medium S. cerevisiae growth inhibition, OD615, pilot screen of yeast lifespan reduction project, restrictive growth control (AID 706;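 active means growth inhibition above a set limit, 3 SD over mean compound inhibition, in both replicates, cut at about 43% in these data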;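 further: modified DeaD lifespan yeast strain shifted to restrictive glucose medium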). As to conditions: OD615, 48 h, at 10 µM, active compounds read high. In a few lines:
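material = engineered S. cerevisiae DeaD strain | buffer or medium = glucose-based CSMM-D restrictive medium | dosing = one concentration, 10 µM final, 0.25% DMSO | schedule = 4 h pre-growth plus 48 h compound exposure, 30 °C | detection = OD615 absorbance reading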

Experiment [3] is described as follows: viability gain of MRP-1-high H69AR cells under doxorubicin, pilot screen, MRP-1 activator project, CellTiter-Glo, duplicate (AID 807;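 active means viability increase at or above a cutoff of the median across tested compounds plus 3 SD, cut at about 8.5% in these data, passing the limit was not always enough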;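 further: compound pretreatment 18-22 h then 72 h combined with doxorubicin; 0% = doxorubicin alone and 100% = vehicle without doxorubicin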). As to conditions: H69AR viability with doxorubicin, CellTiter-Glo luminescence; at 10 µM; active compounds read high.
Experiment [4] is described as follows: growth suppression of beta-catenin knockout HCT116, pilot screen, human colon tumor cells (AID 823;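 active means cell viability at or below a set limit in both duplicate runs, the limit being the all-compound median minus 4 SD, cut at about 23% in these data, passing the limit was not always enough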;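 further: 0% = wells killed by 20 µM Hyamine and 100% = untreated DMSO cell wells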). The settings on record: CellTiter-Glo, 60 h, at 10 µM, active compounds read low.
Experiment [5] is described as follows: growth suppression of PTEN-deleted HCT116, pilot screen, cell-based, HCT116 clonal line, CellTiter-Glo (AID 824;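 active means viability at or below 27.92% in each of two runs, the all-compound median minus 4 SD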;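 further: 0% = 20 µM Hyamine control and 100% = vehicle cell control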). As to conditions: 60 h, at 10 µM, active compounds read low.
The nature of experiment [6]: inhibitors of the yeast RAM network, pilot screen, dse1pr::URA3 reporter, 5-FOA selection (AID 869).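 Further: 0% = DMSO wells with no growth and 100% = 10 µM 1-NA-PP1 with full growth; RAM network block rescues cells from 5-FOA so hits raise OD615 growth.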 The settings on record: S. cerevisiae dse1pr::URA3 5-FOA growth, OD615, 2 d; at 10 µM; active compounds read high; strain carries analog-sensitive mutant Cbk1 kinase.
Experiment [7] is described as follows: RAM signaling pathway blockade in yeast – S. cerevisiae, Pdr1DBD-CYC8 efflux-inhibited sensitized strain, primary screen (AID 1298;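 active means RAM network inhibition above 8.4% in each of two replicates, 3 SD over the compound average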;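 further: 0% = DMSO untreated cells without growth and 100% = 10 µM 1-NA-PP1 full growth; higher means more yeast growth rescued from 5-FOA killing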). The settings on record: S. cerevisiae cbk1-as DSE1-URA3 strain, 5-FOA growth OD615, 2 d; at 50 µM; active compounds read high.

Turning to `Cn1c(=O)oc2cc(S(=O)(=O)NC3CCCc4ccccc43)ccc21` (stereo unspecified), the growth inhibition was -25.4% in experiment [1] and -11.4% in experiment [2]. The viability increase in experiment [3] is -1.98%. Besides, the viability in experiment [4] was 92.4%; in experiment [5] it was 90.7%. For the same compound, the inhibition in experiment [6] is 3.1%. Moreover, in experiment [7], the RAM network inhibition is 6.28%.
On to `CCOC(=O)N1CCN(c2c(N3CCc4ccccc43)c(=O)c2=O)CC1`, for which the growth inhibition in experiment [1] is -9.63%; in experiment [2], 14.6%. In addition, the viability increase in experiment [3] is -1.52%. In addition, the figures for the viability in experiment [4] and in experiment [5] were 105% and 100%, respectively. In experiment [6], the inhibition was 2.05%. For the same compound, the RAM network inhibition in experiment [7] was -0.74%.
Take `CCc1nc(N(CC)CC)c2oc3ccccc3c2n1`: the growth inhibition in experiment [1] was -2.86%; in experiment [2], -35.2%. Besides, the viability increase in experiment [3] is -4.87%. Moreover, the viability is 75.5% in experiment [4] and 71% in experiment [5]. Further, the inhibition in experiment [6] is -0.16%. The RAM network inhibition in experiment [7] was 1.04%.
For `COc1cccc(C(=O)Nc2cc(=O)n(C)c(=O)n2C)c1OC`, the figures for the growth inhibition in experiment [1] and in experiment [2] were -1.72% and -6.04%, respectively. Further, the viability increase in experiment [3] was -2.46%. Also, the viability in experiment [4] is 105%; in experiment [5] it was 98.8%. In experiment [6], the inhibition was 1.94%. Further, the RAM network inhibition in experiment [7] was 1.14%.
With `COc1cc(C(c2sc3nc(C)nn3c2O)N2CC(C)OC(C)C2)cc(OC)c1OC` (stereo unspecified), the growth inhibition was -0.68% in experiment [1] and -4.15% in experiment [2]. Moreover, the viability increase in experiment [3] is -2.37%. In addition, the results for the viability in experiment [4] and in experiment [5] were 93.6% and 90.1%, respectively. Also, in experiment [6], the inhibition was 0.73%. Also, the RAM network inhibition in experiment [7] is 2.94%.
For the compound `Cn1c(Cn2c(=O)sc3ccccc32)nnc1SCC(=O)Nc1cccc(F)c1`, the figures for the growth inhibition in experiment [1] and in experiment [2] were -12% and -5.46%, respectively. For the same compound, the viability increase in experiment [3] is -2.58%. The viability in experiment [4] is 97.3%; in experiment [5], 93.4%. The inhibition in experiment [6] was 1.9%. Further, the RAM network inhibition in experiment [7] was 1.86%.
On to `Cc1occc1-c1nc(-c2ccccn2)no1`, for which the growth inhibition in experiment [1] is -14.3%; in experiment [2], 3.22%. In experiment [3], the viability increase was -4.5%. Besides, the viability in experiment [4] was 71.2%; in experiment [5], 67.7%. Besides, the inhibition in experiment [6] is 0.16%. For the same compound, the RAM network inhibition in experiment [7] is 1.6%.
As for `O=C(Nc1ccc(N2CCCC2)c(Cl)c1)c1ccco1`, the growth inhibition in experiment [1] is -2.11%; in experiment [2] it was 8.76%. For the same compound, in experiment [3], the viability increase is 0.68%. For the same compound, the viability was 91.5% in experiment [4] and 89.1% in experiment [5]. In addition, the inhibition in experiment [6] was 1.51%. Besides, the RAM network inhibition in experiment [7] is 0.62%.
For `CC1=C(C(=O)Nc2ccccc2)C(c2ccco2)C(C#N)=C(SCc2ccccc2)N1` (stereo unspecified), the growth inhibition in experiment [1] is 9%; in experiment [2], 14.5%. Moreover, the viability increase in experiment [3] was -7.63%. The viability in experiment [4] was 11.8% (active); in experiment [5], 9.06% (active). In experiment [6], the inhibition is 3.18%. Moreover, the RAM network inhibition in experiment [7] is 3.38%.
In the case of `Cc1cc(C(=O)NCc2ccc3c(c2)OCO3)n(-c2ccccc2)n1`, the figures for the growth inhibition in experiment [1] and in experiment [2] were -8.49% and -5.84%, respectively. Moreover, the viability increase in experiment [3] was -0.01%. The viability in experiment [4] is 92.2%; in experiment [5], 96.3%. For the same compound, the inhibition in experiment [6] was 0.985%. In addition, the RAM network inhibition in experiment [7] was 4.44%.
With `CCOC(=O)C1CCN(C(=O)CN(c2cccc(OC)c2)S(=O)(=O)c2ccccc2)CC1`, the growth inhibition was -4.73% in experiment [1] and -0.62% in experiment [2]. For the same compound, the viability increase in experiment [3] was -3.2%. For the same compound, the viability was 92.9% in experiment [4] and 87.2% in experiment [5]. Also, in experiment [6], the inhibition was -0.74%. In addition, the RAM network inhibition in experiment [7] is 1.79%.
Regarding `CCCC(=O)Nc1nc2ccc(OC)cc2s1`, the growth inhibition in experiment [1] was -15.5%; in experiment [2], -17.6%. In addition, the viability increase in experiment [3] was 1.29%. In addition, the viability was 93.8% in experiment [4] and 80.7% in experiment [5]. Further, the inhibition in experiment [6] is 0.5%. Also, the RAM network inhibition in experiment [7] is 2.32%.
Turning to `Cc1nc2ccc(S(=O)(=O)NC(C(=O)N3CCCCCC3)C(C)C)cc2s1` (stereo unspecified), the growth inhibition was -11.3% in experiment [1] and -4.58% in experiment [2]. The viability increase in experiment [3] was -1.12%. The viability was 97.5% in experiment [4] and 87.8% in experiment [5]. Also, the inhibition in experiment [6] is 2.01%. Moreover, the RAM network inhibition in experiment [7] was 2.77%.
For `CCN1CCN(C(=O)c2cc3c(s2)-c2ccccc2S(=O)(=O)C3)CC1`, the growth inhibition in experiment [1] is -4.69%; in experiment [2] it was -9.1%. Moreover, the viability increase in experiment [3] was -2.15%. Besides, the viability in experiment [4] is 99.6%; in experiment [5] it was 92.5%. For the same compound, the inhibition in experiment [6] was 2.36%. Also, the RAM network inhibition in experiment [7] is 0.72%.
On to `Cc1ccc(S(=O)(=O)N(C)CCCC(=O)N2CCOCC2)cc1`, for which the growth inhibition in experiment [1] is -17.3%; in experiment [2], -6.47%. In addition, in experiment [3], the viability increase is -1.27%. Besides, the viability in experiment [4] was 101%; in experiment [5], 96.1%. In addition, in experiment [6], the inhibition is 1.17%. The RAM network inhibition in experiment [7] was 3.03%.
On to `Cn1nc(-c2ccc(Cl)cc2)c2cc(C(=O)N3CCOCC3)sc21`, for which the growth inhibition is -6.13% in experiment [1] and 4.78% in experiment [2]. The viability increase in experiment [3] is -5.6%. Also, the viability is 89.4% in experiment [4] and 80.5% in experiment [5]. For the same compound, the inhibition in experiment [6] is 1.29%. The RAM network inhibition in experiment [7] is 3.38%.
On to `CCCC(=O)C1=C(SCC)CC(C)(C)C(C(=O)OC)C1=O` (stereo unspecified), for which the growth inhibition in experiment [1] was -14.4%; in experiment [2], -21.5%. Further, in experiment [3], the viability increase was -2.57%. In addition, the viability was 86.5% in experiment [4] and 91.8% in experiment [5]. For the same compound, the inhibition in experiment [6] is -0.035%. In experiment [7], the RAM network inhibition was 3.4%.
As for `COc1ccc(NC(=O)NCCCN2CCc3ccccc3C2)cc1`, the growth inhibition in experiment [1] is 3.62%; in experiment [2] it was 0.72%. In addition, the viability increase in experiment [3] was -2.53%. Also, the viability in experiment [4] is 97.3%; in experiment [5] it was 98.2%. Further, the inhibition in experiment [6] is 1.15%. The RAM network inhibition in experiment [7] was -1.19%.
